Reference: ChEMBL document CHEMBL4513216, “Probing the Open Global Health Chemical Diversity Library for Multistage-Active Starting Points for Next-Generation Antimalarials” (ACS Infect Dis, 2020)

Assay: Toxicity liver stage against HepG2, at 10uM
Assay type: cell-based
Design: test concentration 10 uM, cell line HepG2-A16-CD81EGFP
Details: human, HepG2-A16-CD81EGFP cells; read-out: INHIBITION
Method in brief: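 Uninfected HepG2-A16-CD81EGFP cells, 3 × 10^3 per well, 1536-well, plated on prespotted compound at 10 μM final, parasite-free screening media added to match infected plates; puromycin 10 μM positive, DMSO 0.5% negative; run in parallel with 48 h PbLuc assay at 37 °C, 5% CO2; viability by CellTiter-Glo luminescence, normalized to controls.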

SMILES | cytotoxicity at 10 µM
Cc1nn(C(C)C)c(C)c1NC(=O)Nc1cccnc1N1CCCC1 | -5.79%
CCS(=O)(=O)N1CC(=O)N(CCCc2ccccc2)CC(O)C1 (configuration not stated) | -5.64%
CCCC1CN(CCOC)C(=O)c2cccnc2O1 (configuration not stated) | 5.42%
Cc1occc(=O)c1OCc1noc(C(=O)NCC(C)C)n1 | 6.43%
CC(C)CCNC(=O)c1ccc(-n2cnc3ccccc3c2=O)cc1 | -6.17%
Cc1cc(NCCO)nc2[nH]nc(N)c12 | -51.7%
Cc1ccc(C(=O)Nc2nnc(CC(C)C)s2)c(-n2cnnn2)c1C | -147%
CC(=O)c1c(C)nn(CC(=O)Nc2ccc(F)cc2)c1C | -72%
CC(C)OC(=O)CN1N=C(C(=O)N2CCCC2)S(=O)(=O)c2ccccc21 | -2.93%
O=C(NCc1nc2ccccc2[nH]1)c1cnn2c1OCCC2 | 0.0962%
COCC(=O)Nc1cnc(N2CCOCC2)nc1 | -10.7%
CC(NC(=O)C1CN(c2ncnc3c2nnn3C)C1)c1ccccc1 (configuration not stated) | 2.8%
Cc1cccn2c(=O)cc(OC(=O)c3ccccc3Cl)nc12 | 10.7%
O=C(N1CCOCC1)N1CCc2ncnc(NC3CC3)c2CC1 | -20.9%
Cc1cccc(CN2C[C@@H]3CN(C(=O)c4ccsc4)C[C@@H]3C2=O)c1 | -18.8%
Cc1nn(Cn2ccc(C(=O)N3CCCCCC3)n2)c(C)c1Cl | 0.781%
Cc1cc(NC(=O)CCn2nc(C)c3ccccc32)n(C)n1 | 3.4%
CCN(CC)C(=O)CSc1nc2cc(C)nc-2c(O)n1Cc1ccco1 | 3.49%
Cc1nn(C)cc1S(=O)(=O)N(CCc1ccccc1)Cc1ccn(C)n1 | 1.43%
Cc1nn(C)cc1-c1cc(C(F)F)nc(NC2CCCCC2)n1 | 1.84%
O=C1CC(c2cccnc2)c2c(sc3c2CCCC3)N1 (configuration not stated) | 8.75%
O=C(c1cnc(O)c(Cl)c1)N1CCCC(c2nccs2)C1 (configuration not stated) | 3.63%
Nc1nc(N)c2c(n1)OC1(CCN(C(=O)CC3CCCCN3)CC1)C2 (configuration not stated) | -0.24%

SMILES | cytotoxicity at 10 µM
CNc1cc(C2CN(C(=O)c3cscn3)CCO2)nc(C)n1 (configuration not stated) | 9.49%
COc1cc2c(cc1CN1CCc3sccc3C1C)OCO2 (configuration not stated) | 7.01%
CC(C)C(=O)N1CCCC1c1nc(N(C)C)ncc1-c1ccc(Cl)cc1 (configuration not stated) | 20.1%
Cc1cc(N2CCOC(c3ccncn3)C2)ncn1 (configuration not stated) | 2.91%
Cc1nccc(CC2COCCN(c3cnccn3)C2)n1 (configuration not stated) | 0.933%
CC(=O)N1CCCC1c1cc(Nc2nnc(C)s2)nc(C)n1 (configuration not stated) | -18.2%
O=S1(=O)NC(C2CCN(Cc3ccccn3)CC2)Nc2ccccc21 (configuration not stated) | -33.6%
Cc1cc(C(F)(F)F)c2c(C3CCCN(C(=O)C4CC4)C3)noc2n1 (configuration not stated) | -25.1%
O=C1NC2(Cc3ccccc31)CN(CC1CCNCC1)C2 | 10.8%
CN(C)c1ccc(C(=O)N2CCCc3cc(OC(F)(F)F)ccc32)cn1 | -45.9%
CCc1ccc2c(c1)C(CCNC(=O)CCc1ccsc1)C(=O)N2 (configuration not stated) | -41.5%
O=S(=O)(c1cc(F)ccc1N1CC(n2cccn2)C1)C(F)(F)F | 11.3%
COc1ccc(CN(C)Cc2c(C)noc2C)c(Br)c1OC | -0.2%
COCCS(=O)(=O)Cc1nnnn1-c1ccccc1 | -9.4%
COCCCSc1ccc(NCc2cscn2)cc1 | 6.43%
O=C(Nc1cccc(C(F)(F)F)c1)C1CC(=O)N(Cc2ccccn2)C1 (configuration not stated) | -0.505%
CC(C)CCC(=O)N1CCCC1c1nnc2n1CCCCC2 (configuration not stated) | -8.88%
CN(Cc1ccsc1)C(=O)Nc1cccc(N2CCOC2=O)c1 | -12.9%
FC(F)c1nnc2ccc(N3CCC4(CCCCC4)C3)nn12 | 1.47%
CSC(C)CC(=O)N1CCC(n2ccnn2)CC1 (configuration not stated) | -47.9%
CCCNC(=O)CCc1ccnc2ccccc12 | 5.25%
Cc1nc(C)n(CC2CCCN2c2ncnc3c2CCC3)n1 (configuration not stated) | 8.03%
O=C(CN1CCOc2ccc(Cl)cc21)NCCCn1cccn1 | -0.174%

SMILES | cytotoxicity at 10 µM
Cc1noc(C)c1CN(C)C(=O)C1(N)CCCCC1 | 6.67%
Cn1cc(C(=O)NC2CCCC2)c(-c2cccnc2)n1 | 10.3%
O=C1C(N2CCN(c3ccccc3Cl)CC2)CCN1C1CCOCC1 (configuration not stated) | -0.455%
CCCNC(=O)c1cccc2ncccc12 | -50.3%
COc1ccccc1C(C)CC(=O)N1CCN(S(N)(=O)=O)CC1 (configuration not stated) | -51.3%
CN(C)C(=O)Cn1ccc2cc(NC(=O)N3CCSCC3)ccc21 | 5.25%
Cn1cc(C2NC3(CCCC3)C(=O)N2CC2CC2)c(=O)n(C)c1=O (configuration not stated) | 6.93%
CCCN1CCC(NC(=O)NCCc2nc(CC)c(C)s2)CC1 | -19%
Cc1cc(S(=O)(=O)N2CCCc3ccc(F)cc32)sc1C(=O)O | 18.1%
Cn1ccnc1SCc1nc(C(C)(C)NC(=O)OC(C)(C)C)no1 | -0.679%
Cn1cnc(S(=O)(=O)N2CCCC2)c1Cl | 15.1%
CCNS(=O)(=O)c1ccc(C)c(C(=O)N(C)Cc2ccco2)c1 | 0.685%
CN(Cc1ccccc1Br)C(=O)Cn1nc(-c2ccc(F)cc2)oc1=O | 9.46%
Cc1nn(C(C)C)c(C)c1NC(=O)c1ccncc1 | -17.3%
CCn1ccnc1CN1CCN(Cc2ccccn2)CC1C (configuration not stated) | 14.3%
Cc1nc(CN2CCC23CCN(Cc2ccoc2)CC3)cs1 | -109%
CC(C)N(C)Cc1cc(=O)n2c(n1)CN(C(=O)c1ccc[nH]1)CCC2 | -105%
O=C(c1cn2cc(Cl)cnc2n1)N1CCOCC(O)(CN2CCCC2)C1 (configuration not stated) | -8.42%
CN(Cc1n[nH]c2c1CCC2)c1nc(C2CCCC2)nc2c1CNC2 | -3.86%
CCc1nc2c(N3CCC4(CC3)CC(=O)N(CC)C4)ncnc2o1 | -3.2%
Cc1nnc(NCCn2nc(C)c(Cl)c2C)o1 | 1.91%
O=C1CCCCN1CCCC(=O)N1CCC2(CC1)[C@H](O)C[C@@H]2O | 1.12%
CC(C)c1ncc(CN2C[C@@H](CN3CCCCC3)[C@@H](CO)C2)cn1 | -10.2%

SMILES | cytotoxicity at 10 µM
O=C(NCCO)c1coc(CN2CCN(c3ccccc3F)CC2)n1 | -11.2%
CN(C)c1nc2c(c(N(C)Cc3n[nH]c4c3CCCCC4)n1)CCNC2 | 2.95%
c1cc(-c2cnccn2)cc(-c2ccn(CCCN3CCCCC3)n2)c1 | -2.15%
Cc1cnccc1NCCn1ccnc1C1CCCCC1 | -4.2%
Cc1ccccc1N1CCCN(C(=O)CCc2ccncc2)CC1 | -9.88%
O=C1NCCCc2[nH]c(C3CCCN(C(=O)C4CC4)C3)nc21 (configuration not stated) | 3.55%
Cc1nc[nH]c1CNCc1cccnc1N(C)C1CCCCC1 | 5.32%
Fc1ccccc1CN1CCCN(c2ncnc3[nH]ccc23)CC1 | -5.86%
O=C(NC1CCNCC1)C1(N2CCCCC2)Cc2ccccc2C1 | -5.47%
Cc1ccc(C)c(NC(=O)N2CCC3(CC2)NC(=O)CC3C(=O)O)c1 (configuration not stated) | 4.9%
Cc1ccccc1OCCC(=O)N1CCc2nc(C)n(C)c(=O)c2CC1 | -0.852%
COc1ccc(C(C(=O)O)N(C)Cc2c(C)nn(C)c2C)c(C)c1 (configuration not stated) | 7.47%
CC(O)CN1CC2(CCC1=O)CCN(C(=O)c1cnn(C)c1)CC2 (configuration not stated) | 3.74%
CCOCC(=O)N1CCC(C2CCN(Cc3ccc(Cl)cc3)C2)CC1 (configuration not stated) | -9.15%
CCCc1nnc(N2CCCC(c3nnc(Cn4ccnc4)n3C)C2)s1 (configuration not stated) | -0.391%
CCc1ccc(C2CC(=O)Nc3n[nH]cc32)o1 (configuration not stated) | 0.0773%
COc1ccc(Cc2ncc3c(n2)CN(C(=O)C2COCCO2)C3)cc1 (configuration not stated) | -0.579%
CC(C)N1CCCC(C(=O)N2CCc3c(nc(CC4CC4)[nH]c3=O)C2)C1 (configuration not stated) | -7.41%
CC(=O)N1CCOC(CNC(=O)c2cccc(CCC(C)(C)O)c2)C1 (configuration not stated) | 0.303%
Cc1oc(-c2cccc(F)c2)nc1CN1CCOCS1(=O)=O | 2.74%
CCS(=O)(=O)N1CCC(c2nnc(CN3CCCCC3)n2C)CC1 | -6.03%
CC(=O)NCC(=O)N1CCC(C2CCN(Cc3ccc(Cl)cc3)C2)CC1 (configuration not stated) | -9.12%
COc1ccc(CC2(CO)CCN(c3cc(N)ncn3)CC2)cc1 | -12.9%

SMILES | cytotoxicity at 10 µM
COCCN1CCC(CN(CC2CCCO2)C(=O)COC)CC1 (configuration not stated) | -21.1%
Cn1c(Cn2ccnc2)nnc1C1CCCN(C2CCCCC2)C1 (configuration not stated) | -13.2%
CCn1ccnc1CN1CCC(CNC(=O)c2ccc(C)nc2)C1 (configuration not stated) | -8.8%
Nc1nccc(NCc2cc3n(n2)CCCN(C2CCCCC2)C3)n1 | -16%
CCCc1cc(CNC(=O)C2CCOc3ccccc3C2)on1 (configuration not stated) | -3.8%
CCc1cc(O)nc(C2CCCN2C(=O)c2cc(C)no2)n1 (configuration not stated) | 2.69%
Cc1cnn(C2CN(CC(=O)NCc3ccccn3)C2)c1 | -10.9%
N#Cc1ccc(CN2CCC(c3ccnn3CCO)CC2)cc1 | -1.72%
Cc1cc(C2CCCN2CC(=O)N(CCC#N)c2ccccc2F)on1 (configuration not stated) | -1.5%
CCN(CC)Cc1ccc(C(=O)N2CCN(CC(C)O)CC2)cc1 (configuration not stated) | -12.6%
O=C(NCCc1ccn(-c2ccccc2)n1)N1CCC1 | -0.361%
Cc1cc(CN2CCOC(CN(C)c3cccnn3)C2)no1 (configuration not stated) | 8.23%
Cc1nc(CC(=O)N2CCC(c3nn(C)c4ncccc34)CC2)cs1 | -18.9%
CCOC1COC2(CCN(CC3CC3)CC2)C1 (configuration not stated) | -106%
COCC(=O)NCc1cc(=O)n2c(n1)CN(CC1CC1)CCC2 | -88.5%
c1cncc(CO[C@H]2CN(Cc3ccco3)[C@@H]3COC[C@H]23)c1 | -101%
Cc1nc[nH]c1CN1CCc2nc3scc(C)c3c(=O)n2CC1 | -35.7%
CC(C)CC(=O)N1CC[C@H]2N(C)CC[C@@]2(C(=O)Nc2cccnc2)CC1 | -96.9%
O=C(NCc1cc(=O)n2c(n1)CN(CC1CCOC1)CCC2)C1CC1 (configuration not stated) | -11.2%
c1ccc(CN2CCO[C@H]3[C@H](OCCN4CCCC4)CC[C@@H]32)nc1 | -1.5%
